Consider 13 compounds from ChEMBL document CHEMBL1124602, “Diethylstilbestrol-linked cytotoxic agents: synthesis and binding affinity for estrogen receptors” (J Med Chem, 1989).

Activity calls are given as the source filed them. The calls are words filed in the database; no cut-off is given here.

The target in the first test is T1, Estrogen receptor (Rattus norvegicus) (UniProt P06211+Q62986). Briefly: Relative binding affinity (RBA) for estrogen receptor of rat uterine cytosol compared to [3H]estradiol. The format is protein assay.
Conditions: not given
Summed up:
(§1)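 Competitive binding: rat uterine cytosol incubated 30 min at 18 °C with 5 × 10⁻⁹ [³H]estradiol, alone or with increasing competitor (10⁻⁹ to 10⁻⁵ M). Unlabeled estradiol serves as the reference competitor for relative binding affinity.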
As for `CC[C@@H](c1ccc(O)cc1)[C@H](CCCC(=O)Oc1ccc(Cl)cc1)c1ccc(O)cc1`, the relative binding affinity (RBA) stood at 0.3. On the same count and under the same terms, next, `CCOCCCC[C@H](c1ccc(O)cc1)[C@@H](CC)c1ccc(O)cc1`: 1.2; `CCCCCCCC[C@H](c1ccc(O)cc1)[C@@H](CC)c1ccc(O)cc1`: 0.2. On the same count and under the same terms, in the case of `CC[C@@H](c1ccc(O)cc1)[C@H](CCCC(=O)O)c1ccc(O)cc1` it was 0.1. In turn, `CC[C@@H](c1ccc(O)cc1)[C@H](CCCCCl)c1ccc(O)cc1` displayed a relative binding affinity (RBA) of 3. The same measure, in the same setting: in the case of `CC[C@@H](c1ccc(O)cc1)[C@H](CCCC(=O)Oc1c(Cl)c(Cl)c(Cl)c(Cl)c1Cl)c1ccc(O)cc1` it was 0.3; in that of `CCCC[C@H](c1ccc(O)cc1)[C@@H](CC)c1ccc(O)cc1`, 10; in that of `CC[C@@H](c1ccc(O)cc1)[C@H](CCCC(=O)N(CC)CC)c1ccc(O)cc1`, 1. As to `CC[C@@H](c1ccc(O)cc1)[C@H](CCCCI)c1ccc(O)cc1`, the relative binding affinity (RBA) turned out to be 1.5.

Regarding `CC[C@@H](c1ccc(O)cc1)[C@H](CCCCO)c1ccc(O)cc1`, the relative binding affinity (RBA) is 1.5. The same measure, in the same setting: next, `CC[C@@H](c1ccc(O)cc1)[C@H](CCCCOC(=O)NCCCl)c1ccc(O)cc1`: 1. Same read-out and setting: next, `CC[C@@H](c1ccc(O)cc1)[C@H](CCCCOS(C)(=O)=O)c1ccc(O)cc1`: 1.8.

The target in a further test is T1, Estrogen receptor (Rattus norvegicus). The experiment in a line: Relative binding affinity (RBA) for estrogen receptor in rat uterine cytosol compared to [3H]estradiol; No binding. The settings on record: Uterus. Summed up: as §1
Regarding `CC[C@@H](c1ccc(O)cc1)[C@H](CCCN[C@H]1C[C@H](O[C@H]2C[C@](O)(C(C)=O)Cc3c(O)c4c(c(O)c32)C(=O)c2c(OC)cccc2C4=O)O[C@@H](C)[C@H]1O)c1ccc(O)cc1`, the “relative binding affinity (RBA)” value was “inactive”.
